Eight compounds from ChEMBL document CHEMBL1133503 (J Med Chem, 2000) can be followed below.

The nature of assay [1]: Concentration required to reduce cell survival to 10% of controls using V-79 cells in the clonogenic assay, in anaerobic conditions (hypoxic conditions). Particulars: Cricetulus griseus, V79. The class given is functional. The essentials: (§1)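 V-79 cells (500 000 per bottle) grown 20 h in MEM with 10% FBS. Hypoxic set gassed 2 h at 37 °C with humidified 95% N2/5% CO2. Drug in ethanol/water or DMF injected through septa. Exposure 3 h under air or hypoxia. Cells trypsinised, counted by trypan blue, 500 plated in triplicate for 6–8 days. Colonies stained with crystal violet, survival relative to solvent control.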

The nature of assay [2]: Hypoxic selectivity expressed as the ratio of IC50 values in air and nitrogen. It is filed as functional.
Assay [3] in a line: Concentration required to reduce cell survival to 10% of controls using V-79 cells in the clonogenic assay, in aerobic conditions. The class given is functional. Particulars: Cricetulus griseus, V79. The gist of the method: as §1
A short description of assay [4]: Concentration of drug required to reduce V-79 cell survival to 50% of controls in a SRB assay. The class given is functional, cell-based. Particulars: Cricetulus griseus, V79. The essentials:
(§2)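 V-79 cells (about 7 × 10³ per 100 μL) preincubated 24 h, then exposed to drug for 3 h under oxic conditions. Washed 5× with HBSS and grown 48 h more. Fixed with TCA and stained with SRB. Bound dye dissolved in 10 mM Tris, spotted on TLC and read by video densitometry. IC50 is the mean of triplicates in one experiment. Ratio is IC50 of sulfide over sulfoxide or sulfone.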
On the technique in general: In SRB staining, fixed cells bind dye roughly in proportion to their protein.

The nature of assay [5]: Relative cytotoxicity is expressed as the ratio of the IC50 values of the corresponding sulfide to sulfoxide or to sulfone. It is filed as functional, Cricetulus griseus. The gist of the method: as §2
For assay [6], the species on record is Rattus norvegicus. Put plainly: Bioreduction experiment was conducted by incubation of the sulfoxides with rat liver S-9 fractions in anaerobic conditions N2). The class given is functional. The essentials:
(§3)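 Rat liver S-9 fraction incubated with sulfoxide at 37 °C for 30 min with shaking. Aerobic vials were left open to air. Anaerobic vials were purged with N2 for 10 min before the compound was injected. Cofactor was NADPH, benzaldehyde, 2-hydroxypyrimidine or acetaldehyde, or none. Controls were boiled S-9 and S-9 without cofactors. For menadione, S-9 was preincubated aerobically with 1 equiv for 30 min, then benzaldehyde was added. Sulfide or sulfone was measured by HPLC or TLC densitometry.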

Assay [7] is filed under the species Rattus norvegicus. The assay is described as follows: Reduction potential (SCE) determined by differential pulse polarography of the sulfoxides […]. The class given is functional.
Assay [8] is filed under the species Rattus norvegicus. Put plainly: Bioreduction experiment was conducted by incubation of the sulfoxides with rat liver S-9 fractions in anaerobic conditions (N2, without cofactors). The class given is functional. More on the design: concentration or dose not given beside the values. The gist of the method: as §3
For assay [9], the species on record is Rattus norvegicus. Put plainly: Bioreduction experiment was conducted by incubation of the sulfoxides with rat liver S-9 fractions in anaerobic conditions (N2, benzaldehyde). Further details: concentration or dose not given beside the values. The class given is functional. The essentials:
as §3

Assay [10] is filed under the species Rattus norvegicus. Put plainly: Bioreduction experiment was conducted by incubation of the sulfoxides with rat liver S-9 fractions in anaerobic conditions (N2). It is filed as functional. The essentials: as §3
The species entered for assay [11] is Rattus norvegicus. The assay is described as follows: Bioreduction experiment was conducted by incubation of the sulfoxides with rat liver S-9 fractions in anaerobic conditions (N2 2-hydroxypyrimidine). The class given is functional. The essentials: as §3
The species named for assay [12] is Rattus norvegicus. Put plainly: Bioreduction experiment was conducted by incubation of the sulfoxides with rat liver S-9 fractions in anaerobic conditions(N2, without cofactors). It is filed as functional. The gist of the method: as §3
The species entered for assay [13] is Rattus norvegicus. The assay is described as follows: Bioreduction experiment was conducted by incubation of the sulfoxides with rat liver S-9 fractions in anaerobic conditions(N2, benzaldehyde). It is filed as functional. The essentials: as §3
The species entered for assay [14] is Rattus norvegicus. Put plainly: Bioreduction experiment was conducted by incubation of the sulfoxides with rat liver S-9 fractions in aerobic conditions (N2, acetaldehyde). The class given is functional. The essentials: as §3
For assay [15], the species on record is Rattus norvegicus. The assay is described as follows: Bioreduction experiment was conducted by incubation of the sulfoxides with rat liver S-9 fractions in aerobic conditions (N2, NADPH). It is filed as functional. The gist of the method: as §3
The species named for assay [16] is Rattus norvegicus. The assay is described as follows: Bioreduction experiment was conducted by incubation of the sulfoxides with rat liver S-9 fractions in aerobic conditions (air, control). It is filed as functional. The essentials: as §3
For assay [17], the species on record is Rattus norvegicus. Put plainly: Bioreduction experiment was conducted by incubation of the sulfoxides with rat liver S-9 fractions in aerobic conditions (air, without cofactors). The class given is functional. The gist of the method: as §3
The species entered for assay [18] is Rattus norvegicus. Put plainly: Bioreduction experiment was conducted by incubation of the sulfoxides with rat liver S-9 fractions in aerobic conditions (air, NADPH). It is filed as functional. The gist of the method: as §3
For assay [19], the species on record is Rattus norvegicus. The assay is described as follows: Bioreduction experiment was conducted by incubation of the sulfoxides with rat liver S-9 fractions in aerobic conditions (N2, menadione). It is filed as functional. The essentials:
as §3

The species entered for assay [20] is Rattus norvegicus. Put plainly: Bioreduction experiment was conducted by incubation of the sulfoxides with rat liver S-9 fractions in aerobic conditions (air, benzaldehyde). It is filed as functional. The essentials: as §3
The species named for assay [21] is Rattus norvegicus. The assay is described as follows: Bioreduction experiment was conducted by incubation of the sulfoxides with rat liver S-9 fractions in aerobic conditions (N2, 2-hydroxypyrimidine). The class given is functional. The essentials:
as §3

Regarding `[O-][S+](c1ccccc1)c1ccc(N(CCCl)CCCl)cc1` (configuration not stated), the IC90 – broadly, the point of the concentration-response curve where the effect stands at 90% – in [1] came out at 189 µM; in assay [3] it was 2010 µM. In addition, the Selectivity in assay [2] was 11.

On to `Cl.O=S(=O)(c1ccc(Nc2c3ccccc3nc3ccccc23)cc1)c1ccc(N(CCCl)CCCl)cc1`, for which, in [4], half-maximal inhibition (IC50) required 22.2 µM. For the same compound, the Cytotoxicity in assay [5] stood at 0.09.

With `C[S+]([O-])c1ccccc1` (configuration not stated) [METHYLPHENYLSULFOXIDE], the Bioreduction was 0% in the assay filed under Rattus norvegicus [6], 0% in the assay listed under Rattus norvegicus [8] and 10.2% in the assay listed under Rattus norvegicus [9]. For the same compound, the E in the assay filed under Rattus norvegicus [7] is 2.4 -V.

`[O-][s+]1c2ccc(N(CCCl)CCCl)cc2c2cc(N(CCCl)CCCl)ccc21`: the values for the IC90 in assay [1] and in assay [3] were 1520 µM and 4670 µM, respectively. The Bioreduction in the assay filed under Rattus norvegicus [10] is listed as 0%; in the assay listed under Rattus norvegicus [8], 0.6%; in the assay listed under Rattus norvegicus [11], 0.33%; in the assay filed under Rattus norvegicus [9] it was 0.6%. Also, the E in the assay filed under Rattus norvegicus [7] is on record as 1.96 -V. Also, the Selectivity in [2] worked out at 3.

For `[O-][S+](c1ccc(NCCCl)cc1)c1ccc(NCCCl)cc1`, the results for the IC90 in assay [1] and in assay [3] were 2210 µM and 1580 µM, respectively. In addition, the Selectivity in [2] came out at 0.7.

For `[O-][s+]1c2ccccc2c2cc(N(CCCl)CCCl)ccc21` (configuration not stated), the results for the IC90 in assay [1] and in assay [3] were 161 µM and 210 µM, respectively. Moreover, the Bioreduction in the assay listed under Rattus norvegicus [10] is on record as 0%; in the assay filed under Rattus norvegicus [12] it was 0.46%; in the assay listed under Rattus norvegicus [13], 1.68%; in the assay filed under Rattus norvegicus [11], 2.02%. In addition, in the assay listed under Rattus norvegicus [7], the E is 2.03 -V. Besides, the Selectivity in assay [2] stood at 1.3.

For `[O-][S+](c1ccccc1)c1ccccc1` [(PHENYLSULFINYL)BENZENE], the Bioreduction in the assay filed under Rattus norvegicus [14] came out at 6%; in the assay filed under Rattus norvegicus [6], 0%; in the assay filed under Rattus norvegicus [15], 0%; in the assay listed under Rattus norvegicus [16] it was 0%; in the assay filed under Rattus norvegicus [17], 0%; in the assay filed under Rattus norvegicus [18], 11.6 nmol/mg. Further, the Bioreduction in the assay listed under Rattus norvegicus [19] was found to be 0%; in the assay listed under Rattus norvegicus [20], 0%; in the assay listed under Rattus norvegicus [8], 0%; in the assay filed under Rattus norvegicus [21], 17.4%; in the assay listed under Rattus norvegicus [9], 18%. Moreover, in the assay filed under Rattus norvegicus [7], the E is recorded as 2.3 -V.

In the case of `O=[N+]([O-])c1ccc(S(=O)(=O)c2ccc(N(CCCl)CCCl)cc2)cc1`, the IC50 – broadly, the concentration that gives 50% inhibition – in assay [4] was found to be 26.7 µM. In assay [5], the Cytotoxicity came out at 0.08.
